Measured values from ChEMBL document CHEMBL1142402, “Synthesis of curcumin mimics with multidrug resistance reversal activities” (Bioorg Med Chem, 2008).
The source made the active and inactive calls. No cut-off for these calls is given here.

Key:
KB [1] = test: Cytotoxicity against human KB cells assessed as cell viability at 10 uM after 48 hrs by MTS assay; format: functional; conditions: read-out: Activity
Procedure, shortened: (§1)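 KB (P-gp-negative) and KBV20C (P-gp-expressing) cells were grown in RPMI 1640 with 10% FBS and 1% penicillin/streptomycin. KBV20C cells were maintained with 20 nM vincristine. Cells were exposed to each compound at 10 µM for 48 h. Viability (%) was read by MTS. Values are means ± standard deviation of three experiments.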

[2] = Cytotoxicity against multidrug resistant P-gp expressing human KBV20C cells assessed as cell viability at 10 uM after 48 hrs by MTS assay; format: functional; conditions: read-out: Activity; procedure, shortened: as §1
[3] = Cytotoxicity against multidrug resistant P-gp expressing human KBV20C cells assessed as cell viability in presence of vincristine by MTS assay; format: functional, cell-based
[4] = Cytotoxicity against multidrug resistant P-gp expressing human KBV20C cells assessed as cell viability in presence of paclitaxel by MTS assay; format: functional, cell-based
KBV20C = test: Inhibition of Pgp in multidrug resistant human KBV20C cells assessed as increase in intracellular accumulation of Rh123; format: cell-based
Procedure, shortened: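 They were then incubated a further 3 h with Rh123 and washed with PBS. Mean intracellular Rh123 fluorescence was measured by flow cytometry and expressed relative to control. Values are means ± SD of three independent experiments, compared by Student's t-test.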

KB [5] = test: Cytotoxicity against human KB cells assessed as cell viability after 48 hrs by MTS assay; format: functional, cell-based
[6] = Cytotoxicity against multidrug resistant P-gp expressing human KBV20C cells assessed as cell viability after 48 hrs by MTS assay; format: functional, cell-based

Compound: COc1cc(/C=C/C(=O)c2cccc(NC(=O)c3ccc(Cl)cc3)c2)ccc1O
- viability at 10 µM (KB [1]): 95.7%
- viability at 10 µM [2]: 96.6%
- IC50 [3]: 480 nM
- IC50 [4]: 63 nM
- Activity (KBV20C): Active

Compound: COc1cc(/C=C/C(=O)c2cccc(NC(=O)c3ccc(Cl)cc3Cl)c2)ccc1O
- viability at 10 µM (KB [1]): 98.3%
- viability at 10 µM [2]: 94.6%
- IC50 [3]: 720 nM
- IC50 [4]: 45 nM

Compound: COc1cc(/C=C/C(=O)c2cccc(NC(=O)c3ccccc3)c2)ccc1O
- viability at 10 µM (KB [1]): 89.5%
- viability at 10 µM [2]: 85.5%
- IC50 [3]: 3820 nM
- IC50 [4]: 420 nM

Compound: CC(=O)O[C@H]1C(=O)[C@@]2(C)[C@H]([C@H](OC(=O)c3ccccc3)[C@]3(O)C[C@H](OC(=O)[C@H](O)[C@@H](NC(=O)c4ccccc4)c4ccccc4)C(C)=C1C3(C)C)[C@]1(OC(C)=O)CO[C@@H]1C[C@@H]2O [PACLITAXEL]
- IC50 (KB [5]): 4.2 nM
- IC50 [6]: 1440 nM

Compound: CC[C@]1(O)C[C@H]2CN(CCc3c([nH]c4ccccc34)[C@@](C(=O)OC)(c3cc4c(cc3OC)N(C=O)[C@H]3[C@@](O)(C(=O)OC)[C@H](OC(C)=O)[C@]5(CC)C=CCN6CC[C@]43[C@@H]65)C2)C1 [VINCRISTINE]
- IC50 (KB [5]): 7.9 nM
- IC50 [6]: 5720 nM

Compound: COC(=O)CC(=O)Nc1cccc(C(=O)/C=C/c2ccc(O)c(OC)c2)c1
- viability at 10 µM (KB [1]): 72.9%
- viability at 10 µM [2]: 106%
- IC50 [3]: 3810 nM
- IC50 [4]: 320 nM

Compound: COc1cc(/C=C/C(=O)c2cccc(NC(=O)c3ccc(Cl)c(Cl)c3)c2)ccc1O
- viability at 10 µM (KB [1]): 78.3%
- viability at 10 µM [2]: 72.6%
- IC50 [3]: 850 nM
- IC50 [4]: 26 nM
- Activity (KBV20C): Active

Compound: COc1cc(/C=C/C(=O)c2cccc(NC(=O)c3c(Cl)cccc3Cl)c2)ccc1O
- viability at 10 µM (KB [1]): 93.7%
- viability at 10 µM [2]: 75.3%
- IC50 [3]: 1230 nM
- IC50 [4]: 100 nM

Compound: COc1cc(/C=C/C(=O)c2cccc(NC(C)=O)c2)ccc1O
- viability at 10 µM (KB [1]): 98.2%
- viability at 10 µM [2]: 92.4%
- IC50 [3]: 1260 nM
- IC50 [4]: 720 nM

Compound: CCOC(=O)C(=O)Nc1cccc(C(=O)/C=C/c2ccc(O)c(OC)c2)c1
- viability at 10 µM (KB [1]): 84.7%
- viability at 10 µM [2]: 103%
- IC50 [3]: 3310 nM
- IC50 [4]: 1090 nM

Compound: COc1cc(/C=C/C(=O)c2cccc(NC(=O)c3ccco3)c2)ccc1O
- viability at 10 µM (KB [1]): 60.2%
- viability at 10 µM [2]: 77.6%
- IC50 [3]: 1440 nM
- IC50 [4]: 210 nM

Compound: COc1cc(/C=C/C(=O)c2cccc(N)c2)ccc1O
- viability at 10 µM (KB [1]): 97.6%
- viability at 10 µM [2]: 99.4%
- IC50 [3]: 1260 nM
- IC50 [4]: 830 nM

Compound: COc1ccc(CCN(C)CCC[C@](C#N)(c2ccc(OC)c(OC)c2)C(C)C)cc1OC
- Activity (KBV20C): Active

Compound: COc1cc(/C=C/C(=O)c2cccc(NC(=O)c3cccs3)c2)ccc1O
- viability at 10 µM (KB [1]): 74.7%
- viability at 10 µM [2]: 83.6%
- IC50 [3]: 1410 nM
- IC50 [4]: 180 nM

Compound: COc1cc(/C=C/C(=O)c2cccc(NC(=O)C(C)C)c2)ccc1O
- viability at 10 µM (KB [1]): 67.5%
- viability at 10 µM [2]: 67.7%
- IC50 [3]: 2920 nM
- IC50 [4]: 240 nM

Compound: COc1cc(/C=C/C(=O)CC(=O)/C=C/c2ccc(O)c(OC)c2)ccc1O [CURCUMIN]
- viability at 10 µM (KB [1]): 89.2%
- viability at 10 µM [2]: 93.1%
- IC50 [3]: 820 nM
- IC50 [4]: 420 nM

Compound: CCCC(=O)Nc1cccc(C(=O)/C=C/c2ccc(O)c(OC)c2)c1
- viability at 10 µM (KB [1]): 77.1%
- viability at 10 µM [2]: 80.8%
- IC50 [3]: 2890 nM
- IC50 [4]: 210 nM

Compound: COc1cc(/C=C/C(=O)c2cccc(NC(=O)c3cc(Cl)cc(Cl)c3)c2)ccc1O
- viability at 10 µM (KB [1]): 68.7%
- viability at 10 µM [2]: 70.3%
- IC50 [3]: 410 nM
- IC50 [4]: 22 nM
- Activity (KBV20C): Active
